For 14 compounds, Control and Activity results are on record in ChEMBL document CHEMBL1138007, “Examining the correlations between GSK-3 inhibitory properties and anti-convulsant efficacy of valproate and valproate-related compounds” (Bioorg Med Chem Lett, 2004).

Each structure is given as a SMILES string. Activity calls are given as the source filed them. No cut-off for these calls is given here.

The target of test [1] is Glycogen synthase kinase-3 alpha (Homo sapiens) (UniProt P49840). In words: Inhibitory activity against Glycogen synthase kinase-3 alpha, expressed as percent control. Details: concentration or dose not given beside the values. The method in brief: (§1)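 Recombinant GSK-3α or β, preincubated with compound (0-4 mM), then given phospho-glycogen synthase peptide-2 substrate and [γ-³²P]-ATP plus unlabelled ATP. Buffer: 20 mM MOPS, 0.25 mM Mg acetate, 5 mM MgCl₂, 5 mM β-glycerophosphate, 1 mM EGTA, 0.25 mM Na₃VO₄, 0.25 mM DTT. Reaction ran 30 min at 30 °C, then was spotted on phosphocellulose, acid-washed and scintillation-counted. Background-subtracted counts were normalized to uninhibited activity.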
Sequence of Glycogen synthase kinase-3 alpha (Homo sapiens) (P49840 2-483 limits assumed): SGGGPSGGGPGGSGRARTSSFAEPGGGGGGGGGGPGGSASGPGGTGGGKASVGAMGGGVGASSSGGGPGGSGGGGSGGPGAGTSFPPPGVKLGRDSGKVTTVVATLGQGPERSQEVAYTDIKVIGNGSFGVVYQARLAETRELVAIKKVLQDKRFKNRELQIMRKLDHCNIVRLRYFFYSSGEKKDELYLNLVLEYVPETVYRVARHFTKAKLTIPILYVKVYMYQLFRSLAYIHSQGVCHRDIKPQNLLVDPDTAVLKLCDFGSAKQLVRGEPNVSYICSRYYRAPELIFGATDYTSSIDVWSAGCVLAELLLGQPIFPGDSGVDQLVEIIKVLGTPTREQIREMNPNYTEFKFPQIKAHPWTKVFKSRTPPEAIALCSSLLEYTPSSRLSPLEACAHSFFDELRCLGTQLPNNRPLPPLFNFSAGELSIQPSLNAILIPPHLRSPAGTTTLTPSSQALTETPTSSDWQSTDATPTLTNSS

Test [2] is described as follows: Anti-convulsant activity in experimental animal model; +++ = more effective. The test is classed as functional.
Test [3] is described as follows: Inhibitory activity against Glycogen synthase kinase-3 beta, expressed as percent control. Further details: concentration or dose not given beside the values. The method in brief:
as §1

The nature of test [4]: Anti-convulsant activity in experimental animal model; + = less effective. The test is classed as functional.
The target in test [5] is Glycogen synthase kinase-3 alpha (Homo sapiens) (UniProt P49840). As to the kind of experiment: Inhibitory activity (4 mM) against Glycogen synthase kinase-3 alpha, expressed as percent control. Details: scale not given: the % may be the effect or the level left. A digest of the protocol: as §1
Test [6] shares this target. As to the kind of experiment: Inhibitory activity (0.5 mM) against Glycogen synthase kinase-3 alpha, expressed as percent control. Further details: scale not given: the % may be the effect or the level left. A digest of the protocol: as §1
Test [7] can be described thus: Inhibitory activity (4 mM) against Glycogen synthase kinase-3 beta, expressed as percent control. Details: scale not given: the % may be the effect or the level left. As to conditions: in the assay text read “(0.5 mM)” for “(4 mM)”. A digest of the protocol:
as §1

A short description of test [8]: Inhibitory activity (0.5 mM) against Glycogen synthase kinase-3 beta, expressed as percent control. Further details: scale not given: the % may be the effect or the level left. The method in brief:
as §1

Test [9] is described as follows: Anti-convulsant activity in experimental animal model; ++ = relative to valproate. The test is classed as functional.
Test [10] can be described thus: Inhibitory activity (20 mM) against Glycogen synthase kinase-3 beta, expressed as percent control. Further details: scale not given: the % may be the effect or the level left.

As for `C=CCC(CCC)C(=O)O` (stereo not given), the Control in test [1] stood at 99.2%; in test [3] it was 57.7%. Further, in test [2], the result was Active.
Turning to `CCCC(CCC)C(=O)OC`, the Control in test [1] was 104%; in test [3], 81.8%.
For `CCC(CC)C(=O)O`, in test [4], the Activity entry is “Weak activity”. Further, the Control in test [5] was 0.5%; in test [6] it was 88.3%; in test [7] it was 56.1%; in [8], 56.1%.
Regarding `CCCC(C)(CCC)C(=O)OC`, the figures for the Control in test [1] and in [3] were 99.7% and 122%, respectively.
Turning to `CC/C=C(\CCC)C(=O)OC`, the Control in test [1] came to 61.3%; in [3], 33.3%.
As to `CC/C=C(\CCC)C(=O)O`, the Control in test [1] turned out to be 100%; in [3] it was 91.3%. Further, in [9], the result was Active.
With `[Cl-].[Li+]`, in test [10], the Control was 19.5%.
Take `CCCC(CCC)C(=O)O`: the results for the Control in test [1] and in test [3] were 80.4% and 35.5%, respectively. Besides, in [9], the result was Active.
For `C=CCC(CCC)C(=O)OC(C)C` (stereo not given), the Control in test [1] is 87.9%; in test [3], 110%.
Regarding `O=C1NC(=O)C(c2ccccc2[N+](=O)[O-])=C1Nc1ccc(O)c(Cl)c1`, the Control in [10] is 4.6%.
On to `C=CCC(CCC)C(=O)OC` (stereo not given), for which the figures for the Control in test [1] and in test [3] were 99.9% and 123%, respectively.
For the compound `CCCC(CCC)C(N)=O`, the Control in test [1] came to 96.6%; in test [3], 83.9%. In addition, the result in [2] was Active.
On the same counts, the results for `CCCC(CCC)C(=O)NO` are 54.2%, 49.1% and “Active”.
On the same counts, the results for `CCCC(C)(CCC)C(=O)O` are 67.4%, 24.8% and “Active”.
